ChEMBL document CHEMBL4043282, “Discovery of the First Potent, Selective, and Orally Bioavailable Signal Peptide Peptidase-Like 2a (SPPL2a) Inhibitor Displaying Pronounced Immunomodulatory Effects In Vivo” (J Med Chem, 2018)
Activity calls are given as the source filed them. No cut-off for these calls is given here.

Key:
[1] = target: T1, Signal peptide peptidase-like 2B (Homo sapiens, UniProt Q8TCT7); experiment: Inhibition of human SPPL2b expressed in human U2OS cells using EGFP-labeled TNFalpha (1 to 76 residues) NTF as substrate after 24 hrs by Hoechst staining based high content imaging assay; type: cell-based
T1 sequence (Q8TCT7 whole entry): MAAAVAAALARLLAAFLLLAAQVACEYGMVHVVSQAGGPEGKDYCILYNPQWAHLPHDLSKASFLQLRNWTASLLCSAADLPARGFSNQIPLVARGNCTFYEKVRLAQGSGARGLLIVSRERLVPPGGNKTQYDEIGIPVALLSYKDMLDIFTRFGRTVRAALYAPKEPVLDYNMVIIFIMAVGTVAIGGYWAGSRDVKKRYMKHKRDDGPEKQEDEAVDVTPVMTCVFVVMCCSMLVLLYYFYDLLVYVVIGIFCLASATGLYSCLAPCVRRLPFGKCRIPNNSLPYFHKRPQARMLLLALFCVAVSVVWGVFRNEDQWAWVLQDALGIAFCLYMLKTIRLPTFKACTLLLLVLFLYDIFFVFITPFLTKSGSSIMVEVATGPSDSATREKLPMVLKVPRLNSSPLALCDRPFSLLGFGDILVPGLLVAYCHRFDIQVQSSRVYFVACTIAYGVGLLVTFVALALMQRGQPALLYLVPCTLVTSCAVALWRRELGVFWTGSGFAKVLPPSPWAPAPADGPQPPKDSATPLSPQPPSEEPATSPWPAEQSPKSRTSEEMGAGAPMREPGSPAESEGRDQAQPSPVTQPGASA
In short: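 Stable U-2 OS lines expressing human SPPL2a, SPPL2b or SPP constitutively (mouse SPPL2a line analogous, mouse TNFα(aa1-77)-NTF-EGFP-NLS) with doxycycline-inducible EGFP substrate. 3000 cells/well, 3−4 h, then 11-point inhibitor 100 μM to 1 nM, 0.9% DMSO, 5 μg/mL doxycycline, 24 h 37 °C. PFA fixed, Hoechst nuclei; nuclear minus cytoplasmic EGFP intensity; inhibition vs 0.5 μM reference and DMSO; IC50 by nonlinear regression.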

[2] = Total concentration in Lewis rat blood at 3 mg/kg, po bid after 24 hrs by LC/MS/MS analysis; type: ADME, organism-based; conditions: read-out: Drug uptake
[3] = test system: Rattus norvegicus; experiment: Dose normalized AUC in Wistar rat at 10 mg/kg, po bid by LC/MS/MS analysis; type: ADME, organism-based; conditions: in vivo
[4] = test system: Rattus norvegicus; experiment: In vivo inhibition of SPPL2a in Lewis rat assessed as accumulation of CD74/p8 in blood at 3 mg/kg first dose administered via oral gavage followed by second dose after 8 hrs measured 16 hrs post second dose by Western blot method; type: functional, organism-based
In short: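 Rat blood (200 μL) red cells lysed with RBC lysis buffer three times, pellet lysed in Tris pH 6.8/NaCl/EDTA/Triton X-100/deoxycholate with protease inhibitors; Western blot for CD74/p8 with affinity-purified antibody specific for rat CD74/p8 at 1:200.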

[5] = test system: Mus musculus; experiment: In vivo inhibition of SPPL2a in mouse assessed as accumulation of CD74/p8 in splenocyte lysate at 40 mg/kg administered via oral gavage as single dose measured 16 hrs post dose by Western blot method; type: functional, organism-based
In short: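 Mice gavaged in 0.5% MC:0.5% Tween or PEG:D5W 3:1. Spleens dissociated, red cells lysed with ACK, 1 × 10^6 cells lysed with protease inhibitors; 18 μg lysate on 10% gel, blotted, CD74 full length and p8 detected with rat anti-mouse CD74 In-1 and Alexa488 anti-rat IgG, LiCor scan; p8/full-length ratio expressed as percent of reference compound ratio.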

[6] = Clearance in Wistar rat at 3 mg/kg, iv by LC/MS/MS analysis; type: ADME, organism-based; conditions: in vivo
[7] = test system: Mus musculus; experiment: Immunomodulatory activity in mouse assessed as reduction in marginal zone B cells in splenocyte at 3 to 30 mg/kg administered via oral gavage bid at 8 and 16 hrs dosing interval between first and second dose respectively for 11 days measured 16 hrs post last dose on day 12 by flow cytometry; type: functional, organism-based
In short: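 Mice gavaged with compound in 0.5% MC:0.5% Tween or PEG:D5W 3:1. Spleens dissociated in GentleMACS, filtered at 40 μm, ACK red-cell lysis, counted; 1 × 10^6 splenocytes stained 30 min on ice in HBSS/2% FBS/5 mM EDTA with antimouse panels for B-cell subsets (B220, CD21, CD23, IgM, IgD) or dendritic cells (PDCA1, CD11c, MHCII, lineage markers); analyzed on Fortessa flow cytometer.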

[8] = Total concentration in Lewis rat blood at 30 mg/kg, po bid after 24 hrs by LC/MS/MS analysis; type: ADME, organism-based; conditions: read-out: Drug uptake
[9] = Clearance in Sprague-Dawley rat at 1 mg/kg, iv by LC/MS/MS analysis; type: ADME, organism-based; conditions: in vivo
In short: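 Female Sprague−Dawley rats with femoral artery and vein catheters implanted 96−120 h beforehand; cassette dosing iv 1 mg/kg per compound in NMP/PEG200 (30:70); arterial blood into EDTA tubes at several times, frozen; LC-MS/MS vs standard curve with QCs within 70−130%; noncompartmental analysis.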

[10] = Selectivity ratio of IC50 for human gamma-secretase expressed in HEK293 cells to IC50 for human SPPL2a expressed in HEK293 cells
In short: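 HEK293 transiently transfected: SPPL2a arm with human SPPL2a, VP16-TNFα(aa1-76)-NTF and Gal4-luciferase; γ-secretase arm with human Notch1-VP16-Gal4 plus reporter (endogenous γ-secretase). Compound added 3 h after plating, 10 μM–0.3 nM final, triplicate, 24 h at 37 °C; luminescence read. IC50 from concentration vs normalised luminescence; ratio of the two IC50s.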

[11] = test system: Mus musculus; experiment: In vivo inhibition of SPPL2a in mouse assessed as increase in CD74/p8 accumulation in splenocytes at 10 to 100 mg/kg, po administered as single dose measured after 4 hrs by Western blot method; type: functional, organism-based
[12] = test system: Mus musculus; experiment: In vivo inhibition of mouse gamma-secretase assessed as effect on Hes1 mRNA level in jejunum up to 100 mg/kg, po administered as single dose by RT-PCR method; type: organism-based
In short: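 Thymus and jejunum excised into RNALater, 4 °C overnight, washed, frozen at −80 °C; total RNA from 10 mg tissue by MagNA Pure LC; Hes1 measured by TaqMan real-time PCR; significance by two-tailed heteroscedastic Student's t-test.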

[13] = Drug uptake in mouse spleen at 100 mg/kg, po administered as single dose after 4 hrs by LC/MS/MS analysis; type: ADME, organism-based; conditions: read-out: Drug uptake
[14] = Total plasma concentration in mouse at 10 mg/kg, po administered as single dose after 4 hrs by LC/MS/MS analysis; type: ADME, organism-based
[15] = test system: Mus musculus; experiment: In vivo inhibition of SPPL2a in mouse assessed as increase in CD74/p8 accumulation in splenocytes at 100 mg/kg, po administered as single dose measured after 4 hrs by Western blot method; type: functional, organism-based

Compound	IC50 [1] [nM]	concentration at 24 h [2] [nM]	AUC/dose [3] [nM·h]	inhibition [4]	inhibition [5]	clearance [6] [mL/min/kg]	Activity [7]	concentration at 24 h [8] [nM]	clearance [9] [mL/min/kg]	Ratio IC50 [10]	Activity [11]	Activity [12]	concentration at 4 h [13] [nM]	concentration at 4 h [14] [nM]	Activity [15]
Cc1ncc(F)cc1NC(=O)C[C@H](C(=O)N[C@@H]1C(=O)N2CC3(CC3)CN2C(=O)c2ccccc21)C1CC1	430	231	8787	Active	Active	6	Active	3560							
Cc1ccccc1NC(=O)C[C@@H](C)C(=O)N[C@@H]1C(=O)N2CCCN2Cc2ccccc21									45	52	Active	Non-Toxic	1440	57	Active
